Measurements taken from ChEMBL document CHEMBL1649261, “Pharmacodynamic profile of tigecycline against methicillin-resistant Staphylococcus aureus in an experimental pneumonia model” (Antimicrob Agents Chemother, 2009).
Values after ≈ are worked out from the molar mass of the structure shown.

Columns and labels:
Type in all cases: functional
Staphylococcus aureus [1] = test: Antibacterial activity against community-acquired methicillin-resistant Staphylococcus aureus 156 by microdilution method
Method in brief: (§1)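 Tigecycline MIC measured in triplicate by broth microdilution following CLSI guidelines. Isolates were stored at −80°C in skim milk and subcultured twice on blood agar before testing.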

Staphylococcus aureus [2] = test: Antibacterial activity against hospital-acquired methicillin-resistant Staphylococcus aureus 152 by microdilution method; method in brief: as §1
Staphylococcus aureus [3] = test: Antibacterial activity against community-acquired methicillin-resistant Staphylococcus aureus 144 by microdilution method; method in brief: as §1
Staphylococcus aureus [4] = test: Antibacterial activity against methicillin-susceptible Staphylococcus aureus ATCC 29213 by microdilution method; method in brief: as §1
Staphylococcus aureus [5] = test: Antibacterial activity against hospital-acquired methicillin-resistant Staphylococcus aureus 56 by microdilution method; method in brief: as §1
Staphylococcus aureus [6] = test: Antibacterial activity against community-acquired methicillin-resistant Staphylococcus aureus 147 by microdilution method; method in brief: as §1

| SMILES | MIC (Staphylococcus aureus [1]) | MIC (Staphylococcus aureus [2]) | MIC (Staphylococcus aureus [3]) | MIC (Staphylococcus aureus [4]) | MIC (Staphylococcus aureus [5]) | MIC (Staphylococcus aureus [6]) |
| --- | --- | --- | --- | --- | --- | --- |
| CCC[C@@H]1C[C@@H](C(=O)N[C@@H]([C@H]2O[C@H](SC)[C@H](O)[C@@H](O)[C@H]2O)[C@H](C)Cl)N(C)C1 [CLINDAMYCIN] | ≤ 0.5 µg/mL | 0.125 µg/mL (≈ 0.294 µM) | > 16 µg/mL | 0.125 µg/mL (≈ 0.294 µM) | 0.25 µg/mL (≈ 0.588 µM) | 0.125 µg/mL (≈ 0.294 µM) |
| C[C@H]1c2cccc(O)c2C(=O)C2=C(O)[C@]3(O)C(=O)C(C(N)=O)=C(O)[C@@H](N(C)C)[C@@H]3[C@@H](O)[C@@H]21.O [DOXYCYCLINE] | – | 0.5 µg/mL | 0.5 µg/mL | 0.5 µg/mL | 8 µg/mL | 2 µg/mL |
| CC[C@H]1OC(=O)[C@H](C)[C@@H](O[C@H]2C[C@@](C)(OC)[C@@H](O)[C@H](C)O2)[C@H](C)[C@@H](O[C@@H]2O[C@H](C)C[C@H](N(C)C)[C@H]2O)[C@](C)(O)C[C@@H](C)C(=O)[C@H](C)[C@@H](O)[C@]1(C)O [ERYTHROMYCIN] | > 32 µg/mL | 1 µg/mL (≈ 1.36 µM) | > 32 µg/mL | 1 µg/mL (≈ 1.36 µM) | 32 µg/mL (≈ 43.6 µM) | > 32 µg/mL |
